The values that follow come from ChEMBL document CHEMBL1806486, “Discovery and evaluation of 3-phenyl-1H-5-pyrazolylamine-based derivatives as potent, selective and efficacious inhibitors of FMS-like tyrosine kinase-3 (FLT3)” (Bioorg Med Chem, 2011).

Series [1] relates to U-937. The series is described as follows: Antiproliferation activity against human FLT3 gene-deficient U937 cells after 72 hrs by MTS method. Format: functional. The settings on record: U-937, 72 h.
The subject of series [2] is Mus musculus. The series is described as follows: Toxicity in athymic nu/nu nude mouse harboring xenografted human MV4:11 cells assessed as reduction of body weight at 50 mg/kg, iv for continuous 5 days. The series is classed as organism-based. Also noted: dose 50 mg/kg, route intravenous; scale not given: the % may be the effect or the level left. The note with it: in vivo, 120 h.

Series [3] addresses Vascular endothelial growth factor receptor 2 (Homo sapiens, UniProt P35968). Nature of the series: Inhibition of recombinant GST-tagged VEGFR2 expressed in Sf9 insect cells after 120 mins by Kinase-Glo assay. The series is classed as cell-based.
In series [4] the target is Platelet-derived growth factor receptor beta (Homo sapiens) (UniProt P09619). Nature of the series: Inhibition of PDGFR beta at 0.1 uM.
Platelet-derived growth factor receptor beta (Homo sapiens), sequence (P09619 whole entry): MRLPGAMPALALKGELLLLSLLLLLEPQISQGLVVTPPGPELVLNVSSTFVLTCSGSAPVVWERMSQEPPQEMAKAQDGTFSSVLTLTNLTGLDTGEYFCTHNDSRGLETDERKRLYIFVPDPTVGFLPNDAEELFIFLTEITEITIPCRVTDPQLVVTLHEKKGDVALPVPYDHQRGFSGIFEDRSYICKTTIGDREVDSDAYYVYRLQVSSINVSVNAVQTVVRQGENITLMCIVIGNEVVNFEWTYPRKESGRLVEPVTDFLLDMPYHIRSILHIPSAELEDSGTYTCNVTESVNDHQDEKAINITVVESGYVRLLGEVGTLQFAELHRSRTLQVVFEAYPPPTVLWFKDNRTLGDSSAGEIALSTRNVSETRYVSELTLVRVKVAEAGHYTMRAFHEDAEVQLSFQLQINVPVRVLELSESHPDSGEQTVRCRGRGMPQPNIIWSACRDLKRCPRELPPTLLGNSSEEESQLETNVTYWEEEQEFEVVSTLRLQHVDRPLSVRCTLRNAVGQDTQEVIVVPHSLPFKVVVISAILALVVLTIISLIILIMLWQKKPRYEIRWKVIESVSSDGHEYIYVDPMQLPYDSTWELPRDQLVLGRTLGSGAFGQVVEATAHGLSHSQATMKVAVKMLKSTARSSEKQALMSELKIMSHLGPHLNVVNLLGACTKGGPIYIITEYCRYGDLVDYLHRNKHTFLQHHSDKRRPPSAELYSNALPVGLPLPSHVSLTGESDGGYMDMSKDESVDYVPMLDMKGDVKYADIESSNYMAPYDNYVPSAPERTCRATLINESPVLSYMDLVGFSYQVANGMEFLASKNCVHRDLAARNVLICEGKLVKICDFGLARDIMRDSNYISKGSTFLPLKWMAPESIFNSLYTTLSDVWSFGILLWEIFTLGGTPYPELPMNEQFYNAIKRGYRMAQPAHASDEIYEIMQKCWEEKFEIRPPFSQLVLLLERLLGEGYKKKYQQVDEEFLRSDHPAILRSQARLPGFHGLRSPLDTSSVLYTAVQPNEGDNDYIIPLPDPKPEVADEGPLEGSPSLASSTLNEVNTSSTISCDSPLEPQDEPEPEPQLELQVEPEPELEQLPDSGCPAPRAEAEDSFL
Series [5] deals with High affinity nerve growth factor receptor (Homo sapiens) (UniProt P04629). Nature of the series: Inhibition of TRKA at 0.1 uM.
The nature of series [6]: Clearance in Sprague-Dawley rat at 5 mg/kg, iv and 20 mg/kg, po. The series is classed as ADME, organism-based. The note with it: in vivo.
Series [7] relates to MV4-11. The series is described as follows: Antitumor activity against human MV4-11 cells xenografted in athymic nu/nu nude mouse assessed as inhibition of tumor growth at 50 mg/kg, iv qd for 1 to 5 and 8 to 12 days. Format: functional, organism-based. On the set-up: dose 50 mg/kg. The gist of the method:
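Nude nu/nu mice (9 weeks old) received 1 × 10^6 MV4;11 cells s.c. in the left flank. Treatment began at a mean tumor volume of about 500 mm3, with n = 8 per group. Dosing was iv once daily at 10, 25 or 50 mg/kg on days 1–5 and 8–12, in DMSO/Cremophor/saline vehicle, with vehicle controls. Tumor volume was measured by caliper as (width × length²)/2.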

The target of series [8] is Macrophage colony-stimulating factor 1 receptor (Homo sapiens) (UniProt P07333). The series is described as follows: Inhibition of CSF1R at 0.1 uM.
Macrophage colony-stimulating factor 1 receptor (Homo sapiens), sequence (P07333 whole entry): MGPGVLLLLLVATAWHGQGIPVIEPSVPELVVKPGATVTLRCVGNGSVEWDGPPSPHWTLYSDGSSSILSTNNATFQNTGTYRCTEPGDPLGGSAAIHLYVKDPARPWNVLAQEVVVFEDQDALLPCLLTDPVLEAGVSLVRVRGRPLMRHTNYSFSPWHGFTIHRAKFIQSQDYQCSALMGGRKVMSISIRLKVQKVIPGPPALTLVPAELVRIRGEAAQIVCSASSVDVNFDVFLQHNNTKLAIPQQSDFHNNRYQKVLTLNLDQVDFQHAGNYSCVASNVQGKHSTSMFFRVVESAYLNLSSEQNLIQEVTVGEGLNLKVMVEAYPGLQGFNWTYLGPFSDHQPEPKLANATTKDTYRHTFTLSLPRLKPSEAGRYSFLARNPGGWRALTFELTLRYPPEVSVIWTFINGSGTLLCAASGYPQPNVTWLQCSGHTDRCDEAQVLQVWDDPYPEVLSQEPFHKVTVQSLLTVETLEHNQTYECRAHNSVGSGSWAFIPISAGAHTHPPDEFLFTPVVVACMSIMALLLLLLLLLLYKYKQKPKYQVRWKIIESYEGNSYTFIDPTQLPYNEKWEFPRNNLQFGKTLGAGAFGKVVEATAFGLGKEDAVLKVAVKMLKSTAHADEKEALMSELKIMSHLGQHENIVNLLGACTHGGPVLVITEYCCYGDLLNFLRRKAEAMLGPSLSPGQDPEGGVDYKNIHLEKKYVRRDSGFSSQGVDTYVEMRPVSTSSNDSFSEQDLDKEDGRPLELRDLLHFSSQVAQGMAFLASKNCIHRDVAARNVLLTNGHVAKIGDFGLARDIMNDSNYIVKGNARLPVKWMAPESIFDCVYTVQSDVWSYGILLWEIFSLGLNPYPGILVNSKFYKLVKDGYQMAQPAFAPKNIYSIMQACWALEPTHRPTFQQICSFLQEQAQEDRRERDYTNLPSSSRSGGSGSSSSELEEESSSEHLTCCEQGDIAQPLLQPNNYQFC
Series [9] has as its system MOLM-13. Nature of the series: Antitumor activity against human MOLM13 cells xenografted in iv dosed athymic nu/nu nude mouse assessed as inhibition of tumor growth administered qd for two weeks. The series is classed as functional, organism-based. The gist of the method:
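Athymic nu/nu mice (9 weeks old) received 1 × 10^6 MOLM-13 cells s.c. in the left flank. They were randomized at a mean tumor volume of about 200 mm3, with 7–8 per group. Dosing was iv once daily at 10 or 50 mg/kg on days 1–5 and 8–12, in 10% DMSO/20% Cremophor/70% saline. Vehicle controls were dosed the same way. Caliper volume = (width × length²)/2, reported as mean ± SEM.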

Series [10] deals with Mus musculus. Nature of the series: Toxicity in normal mouse assessed as reduction of body weight at 50 mg/kg, iv for continuous 5 days. The note with it: in vivo, 120 h.
The target in series [11] is Vascular endothelial growth factor receptor 3 (Homo sapiens) (UniProt P35916). Nature of the series: Inhibition of VEGFR3 at 0.1 uM.
Vascular endothelial growth factor receptor 3 (Homo sapiens), sequence (P35916 whole entry): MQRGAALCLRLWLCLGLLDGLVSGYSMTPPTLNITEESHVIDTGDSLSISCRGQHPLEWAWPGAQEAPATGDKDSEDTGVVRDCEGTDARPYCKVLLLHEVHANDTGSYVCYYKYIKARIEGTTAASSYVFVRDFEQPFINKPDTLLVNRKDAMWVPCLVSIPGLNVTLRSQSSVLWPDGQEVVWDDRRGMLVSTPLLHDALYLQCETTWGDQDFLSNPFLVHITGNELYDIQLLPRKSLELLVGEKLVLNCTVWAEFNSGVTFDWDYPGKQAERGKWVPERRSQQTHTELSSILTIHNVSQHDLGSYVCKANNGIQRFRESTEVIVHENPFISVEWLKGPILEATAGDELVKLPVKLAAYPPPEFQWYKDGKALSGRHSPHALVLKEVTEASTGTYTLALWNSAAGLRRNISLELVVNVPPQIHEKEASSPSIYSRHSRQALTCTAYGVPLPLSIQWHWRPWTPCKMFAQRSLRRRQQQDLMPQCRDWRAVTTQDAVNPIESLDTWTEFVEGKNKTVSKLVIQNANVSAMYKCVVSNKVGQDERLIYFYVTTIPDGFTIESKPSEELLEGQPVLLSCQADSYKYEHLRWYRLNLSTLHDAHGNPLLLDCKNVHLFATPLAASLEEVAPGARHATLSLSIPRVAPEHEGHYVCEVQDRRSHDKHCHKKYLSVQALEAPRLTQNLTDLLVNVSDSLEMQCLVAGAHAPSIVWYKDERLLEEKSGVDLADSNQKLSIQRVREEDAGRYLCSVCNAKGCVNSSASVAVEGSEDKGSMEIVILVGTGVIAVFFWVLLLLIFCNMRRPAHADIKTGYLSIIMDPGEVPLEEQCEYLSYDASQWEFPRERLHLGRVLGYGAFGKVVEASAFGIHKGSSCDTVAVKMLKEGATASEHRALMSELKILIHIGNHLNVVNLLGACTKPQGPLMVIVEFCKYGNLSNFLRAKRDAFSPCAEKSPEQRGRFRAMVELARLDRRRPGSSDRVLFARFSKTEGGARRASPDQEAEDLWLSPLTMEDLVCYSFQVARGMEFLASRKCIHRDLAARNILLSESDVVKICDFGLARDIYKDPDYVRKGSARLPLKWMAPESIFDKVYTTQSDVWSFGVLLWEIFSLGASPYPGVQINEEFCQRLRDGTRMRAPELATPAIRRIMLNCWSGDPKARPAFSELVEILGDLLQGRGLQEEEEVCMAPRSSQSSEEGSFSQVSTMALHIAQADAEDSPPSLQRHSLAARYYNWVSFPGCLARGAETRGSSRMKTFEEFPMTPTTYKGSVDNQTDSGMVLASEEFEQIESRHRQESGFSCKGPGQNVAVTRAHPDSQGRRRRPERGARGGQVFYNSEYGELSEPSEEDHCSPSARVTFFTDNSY
Series [12] deals with MOLM-13. Nature of the series: Antiproliferation activity against human MOLM13 cells expressing FLT3 mutation assessed as cell viability after 72 hrs by MTS method. The series is classed as functional. The settings on record: MOLM-13, 72 h.
The nature of series [13]: Volume of distribution at steady state in Sprague-Dawley rat at 5 mg/kg, iv and 20 mg/kg, po. The series is classed as ADME, organism-based. The settings on record: in vivo, read-out: Vdss.
The target of series [14] is Vascular endothelial growth factor receptor 1 (Homo sapiens, UniProt P17948). The series is described as follows: Inhibition of recombinant GST-tagged VEGFR1 expressed in Sf9 insect cells after 120 mins by Kinase-Glo assay. The method, boiled down:
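GST-VEGFR1 (R781–I1338) or GST-VEGFR2 (V789–V1356) kinase domain, 50–100 ng, from Sf9 cells. Read-out was Kinase-Glo Plus luminescence.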

Series [15] deals with Proto-oncogene tyrosine-protein kinase receptor Ret (Homo sapiens) (UniProt P07949). Nature of the series: Inhibition of RET at 0.1 uM.

The source made the active and inactive calls. The rule behind the calls is not given here.

Vascular endothelial growth factor receptor 1, sequence (P17948 whole entry, the tested form may be a part): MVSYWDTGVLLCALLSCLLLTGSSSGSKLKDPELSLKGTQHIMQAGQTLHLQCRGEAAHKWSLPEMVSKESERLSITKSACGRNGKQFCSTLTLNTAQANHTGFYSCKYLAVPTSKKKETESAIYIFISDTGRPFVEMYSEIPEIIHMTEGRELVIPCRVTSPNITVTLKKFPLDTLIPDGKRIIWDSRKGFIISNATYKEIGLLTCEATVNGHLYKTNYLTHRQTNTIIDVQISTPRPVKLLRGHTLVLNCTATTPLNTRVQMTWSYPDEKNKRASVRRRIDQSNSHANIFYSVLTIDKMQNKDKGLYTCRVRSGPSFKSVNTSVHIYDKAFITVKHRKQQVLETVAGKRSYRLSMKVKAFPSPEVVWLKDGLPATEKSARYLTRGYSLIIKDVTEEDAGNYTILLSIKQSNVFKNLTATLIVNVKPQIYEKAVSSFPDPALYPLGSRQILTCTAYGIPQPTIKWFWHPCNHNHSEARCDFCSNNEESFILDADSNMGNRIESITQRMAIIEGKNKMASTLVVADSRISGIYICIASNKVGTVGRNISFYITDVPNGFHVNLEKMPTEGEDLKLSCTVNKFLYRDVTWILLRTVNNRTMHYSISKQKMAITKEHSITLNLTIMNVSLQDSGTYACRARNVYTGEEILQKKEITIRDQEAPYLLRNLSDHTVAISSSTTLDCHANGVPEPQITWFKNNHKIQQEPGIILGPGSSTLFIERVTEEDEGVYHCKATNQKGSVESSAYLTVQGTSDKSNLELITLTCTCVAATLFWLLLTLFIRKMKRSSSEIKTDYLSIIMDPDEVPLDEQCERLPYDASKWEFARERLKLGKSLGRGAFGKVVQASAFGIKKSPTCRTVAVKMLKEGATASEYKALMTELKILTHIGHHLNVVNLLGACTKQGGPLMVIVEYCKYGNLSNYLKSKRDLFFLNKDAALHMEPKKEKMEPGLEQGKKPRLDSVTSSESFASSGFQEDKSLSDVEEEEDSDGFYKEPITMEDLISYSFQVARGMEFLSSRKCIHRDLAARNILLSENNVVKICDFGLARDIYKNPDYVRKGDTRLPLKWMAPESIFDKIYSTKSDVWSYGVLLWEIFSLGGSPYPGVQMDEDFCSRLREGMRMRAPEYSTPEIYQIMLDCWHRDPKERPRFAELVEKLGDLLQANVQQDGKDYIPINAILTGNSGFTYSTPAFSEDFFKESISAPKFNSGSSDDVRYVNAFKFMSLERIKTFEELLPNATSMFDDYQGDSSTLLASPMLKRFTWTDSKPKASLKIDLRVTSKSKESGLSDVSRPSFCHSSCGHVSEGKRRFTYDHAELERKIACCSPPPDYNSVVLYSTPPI

On to `Cc1nc(Nc2cc(-c3cccc(NS(=O)(=O)c4ccccc4)c3)n[nH]2)cc(N2CCN(C)CC2)n1`, for which the results for the GI50 in [1] and in [12] were greater than 20000 nM and 21 nM, respectively. For the same molecule, the Activity in series [2] was less than 3%; in series [9] it was “Dose-dependent effect”; in series [10], “Non-toxic”. The IC50 was found to be 290 nM in series [3] and 310 nM in series [14]. The inhibition stood at 18% in series [4]; 96% in series [5]; 16% in series [8]; 31% in series [11]; 71% in series [15]. In series [6], this molecule gave a clearance of 57.4 mL/min/kg. In [7], the outcome was Active. In [13], the Vd came out at 6.6 L/kg.
